Source: PubChem
Most compounds without a hit are left out; they make up all but 4.6% or so of the library.
OX1R antag-1: blocks the human orexin 1 receptor; O43613; CHO/OX1R cells, Fluo-8 calcium fluorescence, orexin A; inhibition, % at 5 µM; 0.43% of 330,000 active; AID 434989;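 active = inhibition above its plate's threshold, mean inhibition of all tested compounds on the plate plus 3 SD, cut at about 37% in these data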;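 note: 0% = orexin A challenge wells and 100% = SB-334867-A antagonist wells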
TAAR1 antagonist: antagonists of human TAAR1 | AID 624466 | Q96RJ0 | CHO RD-HGA16 TAAR1, Fluo-8 calcium fluorescence, antagonist | 1.5% of 360,000 active | inhibition, % at 3 µM;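 active = inhibition above a per-plate cutoff, the mean inhibition of test compounds on that plate plus 3 SD, cut at about 49% in these data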;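 note: 0% = DMSO plus EC80 beta-PEA response and 100% = DMSO alone without agonist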
Target sequence (Q96RJ0 whole entry, looked up): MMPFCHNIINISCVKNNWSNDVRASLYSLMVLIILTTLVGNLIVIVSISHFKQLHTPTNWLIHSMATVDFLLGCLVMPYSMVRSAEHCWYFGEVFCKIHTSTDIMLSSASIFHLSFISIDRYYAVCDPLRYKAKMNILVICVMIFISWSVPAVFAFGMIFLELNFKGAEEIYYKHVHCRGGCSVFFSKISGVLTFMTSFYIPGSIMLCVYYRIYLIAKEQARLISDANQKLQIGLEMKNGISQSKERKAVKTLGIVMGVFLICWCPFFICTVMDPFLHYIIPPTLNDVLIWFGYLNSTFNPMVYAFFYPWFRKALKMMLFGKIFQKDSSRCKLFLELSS
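Assay system: CHO-derived RD-HGA16 cells stably expressing human TAAR1 plus Gα16. Timing: 140 s kinetic read after compound, 140 s after agonist. Technique: kinetic Fluo-8 calcium fluorescence measurement. Measure: % inhibition of agonist calcium response.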
GPR7 antag: blocks human GPR7 receptor signaling | P48145 | GPR7-expressing cells, fluorescence antagonist assay | inhibition, % at 4.4 µM | 1.1% of 290,000 active; in the data active = inhibition above about 16%, passing the limit was not always enough;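 note: cells stimulated with the agonist NPW; 0% = agonist with vehicle and 100% = vehicle without agonist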
Target sequence (P48145 whole entry, looked up): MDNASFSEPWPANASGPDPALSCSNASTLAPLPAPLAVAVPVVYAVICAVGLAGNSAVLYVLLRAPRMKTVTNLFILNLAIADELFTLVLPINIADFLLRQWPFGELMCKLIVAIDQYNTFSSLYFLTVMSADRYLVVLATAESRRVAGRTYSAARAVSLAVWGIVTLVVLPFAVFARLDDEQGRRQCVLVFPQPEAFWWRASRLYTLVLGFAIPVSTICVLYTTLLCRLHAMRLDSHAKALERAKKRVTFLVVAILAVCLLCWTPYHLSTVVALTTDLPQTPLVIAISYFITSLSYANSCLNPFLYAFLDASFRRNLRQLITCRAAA
TAAR1 ag: agonists of human TAAR1; Q96RJ0; CHO RD-HGA16 TAAR1, Fluo-8 calcium fluorescence; vehicle wells 0%, saturating PEA agonist 100%; activation, % at 3 µM; 0.99% of 360,000 active;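 active = activation above the mean activation of all test compounds in the run plus 3 SD, cut at about 38% in these data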
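Repeats: no replicates (n 1) | Material: CHO-derived RD-HGA16 cells with stable Gα16 and human TAAR1 | Technique: Kinetic Fluo-8 calcium fluorescence | Schedule: 17-24 h seeding, 75 min 37 °C dye, 30 min RT | Evaluation: % activation from peak over basal fluorescence ratio, DMSO-to-PEA scaled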
CHO parental Ca: counter-screen for OX1R antagonists: effect in parental CHO cells; parental CHO-K1, ATP-induced calcium, Fluo-8 fluorescence; inhibition, % at 5.6 µM; 0.63% of 330,000 active;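 active = inhibition above that plate's mean sample inhibition plus 3 SD, cut at about 26% in these data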;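 note: 0% = ATP-challenged DMSO wells and 100% = DMSO wells without ATP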
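material = parental CHO cells | also added = ATP as calcium-mobilizing challenge | dosing = single point at 5.6 µM | detection = intracellular calcium via Fluo-8 no-wash fluorescent dye | read-out = % inhibition | benchmarks = low control ATP plus DMSO, high control DMSO only | repeats = one well per compound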
OX1R antag-2: OX1R (human) antagonism | OX1R-expressing cells, FRET antagonist read-out | AID 485270 | 1.8% of 330,000 active | inhibition, % at 6.6 µM | O43613; in the data active = inhibition mostly above about 38%, no sharp cut-off; inactive = mostly below about 40%;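 note: 0% = agonist challenge alone and 100% = reference antagonist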
* marks the source's active call; other numbers are inactive results.

For Cc1cc(N2CCN(C(=O)OC(C)(C)C)C[C@H]2C)ccc1N1CCS(=O)(=O)CC1 the results were TAAR1 antagonist 12.8 and TAAR1 ag 2.1.
CCOc1ccc(N(Cc2cc3cc(OC)ccc3[nH]c2=O)S(C)(=O)=O)cc1 was read as OX1R antag-1 -17.0, TAAR1 antagonist 12.1, GPR7 antag -0.5, TAAR1 ag 5.3, CHO parental Ca -14.9 and OX1R antag-2 4.6.
For COc1ccc(CCNc2ccc(N3C(=O)CC(C)C3=O)cc2[N+](=O)[O-])cc1OC (stereo unspecified) the results were OX1R antag-1 27.8, TAAR1 antagonist 49.7*, GPR7 antag -5.2, TAAR1 ag 10.7, CHO parental Ca 54.5* and OX1R antag-2 58.6.
Screening Cc1ccc(S(=O)(=O)Nc2cccc(C(=O)NCC3CCCO3)c2)cc1F (stereo unspecified) returned OX1R antag-1 -22.3, TAAR1 antagonist 3.0, TAAR1 ag 0.9, CHO parental Ca -3.5 and OX1R antag-2 12.1.
Screening COc1ccc(C(=O)O)cc1S(=O)(=O)NC(C)C12CC3CC(CC(C3)C1)C2 (stereo unspecified) returned OX1R antag-1 44.7*, TAAR1 antagonist 13.1, TAAR1 ag 7.2, CHO parental Ca 34.4* and OX1R antag-2 1.8.
`CC(C)N(CCCNC(=O)Cn1c(=O)c2cccn2c2ccccc21)Cc1ccccc1` gave OX1R antag-1 28.2, TAAR1 antagonist -7.6, GPR7 antag -7.6, TAAR1 ag -0.1, CHO parental Ca -20.9 and OX1R antag-2 66.3*.
For O=C(COC(=O)C1CCN(S(=O)(=O)c2ccc(Cl)c(C(F)(F)F)c2)CC1)NCc1ccco1 the results were OX1R antag-1 -19.2, TAAR1 antagonist 8.0, TAAR1 ag 1.3, CHO parental Ca 41.6* and OX1R antag-2 18.0.
For O=C(O)CCCCN1C(=O)C=CC1=O the results were TAAR1 antagonist -17.0 and TAAR1 ag 1.5.
`Cn1cc([N+](=O)[O-])c(C(=O)Nc2ccc(C3CCCCC3)cc2)n1` gave OX1R antag-1 -16.3, TAAR1 antagonist 8.3, GPR7 antag -9.6, TAAR1 ag 8.5, CHO parental Ca -1.4 and OX1R antag-2 25.1.
Screening CC(C)N1CCN(S(=O)(=O)c2ccccc2)c2ccccc21 returned TAAR1 antagonist 4.0 and TAAR1 ag 5.1.
For CCOC(=O)C1CCCN(c2cc(C)nc3cc(-c4ccc(F)cc4)nn23)C1 (stereo unspecified) the results were OX1R antag-1 -45.0, TAAR1 antagonist 27.6, GPR7 antag -2.5, TAAR1 ag 42.6*, CHO parental Ca -20.9 and OX1R antag-2 12.4.
`O=C1CC(c2ccccc2)=C(c2ccccc2)C1c1ccccc1` (stereo unspecified) gave TAAR1 antagonist 18.2 and TAAR1 ag 1.5.
For C[C@@H]1CN(S(=O)(=O)C(C)(C)C)[C@H](CCO)/C1=C\CCO the results were TAAR1 antagonist -14.8 and TAAR1 ag 3.2.
For CC(NCC(O)COc1ccc(Br)cc1)c1ccccc1 (stereo unspecified) the results were OX1R antag-1 4.6, TAAR1 antagonist 3.3, GPR7 antag 9.5, TAAR1 ag 43.0*, CHO parental Ca -20.5 and OX1R antag-2 11.0.
Screening CC(C)(O)[C@H](O)Cc1cc2ccc(=O)oc2cc1O[C@@H]1O[C@H](CO)[C@@H](O)[C@H](O)[C@H]1O returned OX1R antag-1 -6.4, TAAR1 antagonist 10.7, TAAR1 ag 8.5, CHO parental Ca -3.4 and OX1R antag-2 5.7.
`COc1ccccc1NC(=O)Nc1nnc(-c2ccco2)s1` gave OX1R antag-1 17.3, GPR7 antag 1.3, CHO parental Ca -6.0 and OX1R antag-2 31.8*.
Screening Cc1cc(C(=O)C(C(c2ccccc2)N2CCOCC2)N2CCOCC2)ccc1Cl (stereo unspecified) returned TAAR1 antagonist -31.2 and TAAR1 ag 5.2.
Screening NS(=O)(=O)c1cccc(NC(=O)COC(=O)c2ccccc2C(=O)c2ccccc2)c1 returned OX1R antag-1 -14.8, TAAR1 antagonist -7.7, TAAR1 ag 0.3, CHO parental Ca -9.4 and OX1R antag-2 5.5.
Nc1nc(Cl)cc(N2CCC(c3cc(-c4ccc(Cl)cc4Cl)n[nH]3)CC2)n1 was read as OX1R antag-1 1.0, TAAR1 antagonist 12.2, GPR7 antag -3.5, TAAR1 ag 27.3, CHO parental Ca 31.5* and OX1R antag-2 10.4.
For COC1=CC(=O)C=C(OC)C1(O)CC(C)=O the results were TAAR1 antagonist -18.8 and TAAR1 ag 1.9.
Screening COc1ccc(CNC(=O)c2ccc3ccccc3n2)cc1OC returned OX1R antag-1 9.4, TAAR1 antagonist 8.2, GPR7 antag 14.9, TAAR1 ag 3.9, CHO parental Ca 45.5* and OX1R antag-2 51.8*.
O=[N+]([O-])c1ccc(Sc2nc3ccccc3o2)c([N+](=O)[O-])c1 was read as OX1R antag-1 7.5, TAAR1 antagonist 15.7, GPR7 antag 9.2, TAAR1 ag 6.5, CHO parental Ca 15.2 and OX1R antag-2 36.8*.
For Clc1ccc(-c2cn3c(n2)-c2ccccc2C3)cc1Cl the results were OX1R antag-1 -9.1, TAAR1 antagonist 2.3, GPR7 antag -3.3, TAAR1 ag -2.6, CHO parental Ca -21.2 and OX1R antag-2 50.7*.
`COc1ccccc1NC(=O)c1oc2ccccc2c1C` gave TAAR1 antagonist 0.4 and TAAR1 ag 2.6.
For Cc1nnc(NC(=O)C2c3ccccc3Oc3ccccc32)s1 the results were OX1R antag-1 -25.1, TAAR1 antagonist -19.5, GPR7 antag -6.7, TAAR1 ag 18.1, CHO parental Ca -8.7 and OX1R antag-2 4.7.
For COCC(C)NC(=O)c1nn(Cc2ccccc2)c(=O)c2ccccc12 (stereo unspecified) the results were OX1R antag-1 -18.3, TAAR1 antagonist -6.0, GPR7 antag -10.9, TAAR1 ag -2.8, CHO parental Ca -15.7 and OX1R antag-2 74.5*.
Screening OCc1ccc2c(c1)c(-c1ccc3c(c1)OCCO3)c(-c1ccccc1)n2-c1ccccc1 returned OX1R antag-1 13.3, TAAR1 antagonist 62.0*, TAAR1 ag 4.9, CHO parental Ca -17.5 and OX1R antag-2 14.3.
For O=C(C(=O)N1CCC(CNC(=O)c2sc3ccccc3c2Cl)CC1)c1cccs1 the results were TAAR1 antagonist -13.7 and TAAR1 ag 3.1.
For Cc1ccc2nc(/C(C#N)=C\c3cc(C)n(-c4cccc([N+](=O)[O-])c4)c3C)[nH]c2c1 the results were OX1R antag-1 -1.8, TAAR1 antagonist 27.6, GPR7 antag -12.5, TAAR1 ag 8.7, CHO parental Ca 1.7 and OX1R antag-2 58.7*.
For C[C@@H](c1ccccc1)N1C[C@@H](COCc2ccccc2)Oc2cc(N3CC[C@@H](N(C)C)C3)ccc2S1(=O)=O the results were TAAR1 antagonist 6.5 and TAAR1 ag 10.4.
